From ChEMBL document CHEMBL1158554, “3,5-Diaryl-1H-pyrazole as a molecular scaffold for the synthesis of apoptosis-inducing agents” (2010)
Activity calls are given as the source filed them. No cut-off for these calls is given here.

Legend:
SW-620 [1] = assay: Growth inhibition of human SW620 cells at 40 uM after 48 hrs by MTT assay; type: functional, cell-based
Summary of the method: (§1)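 MTT growth inhibition at the top tested concentration of 40 uM, 48 h exposure, cells seeded as for GI50 (3000/well OVCA, SW620, H460; 5000/well AGS).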

OVCAR [2] = assay: Growth inhibition of human OVCAR cells after 48 hrs by MTT assay; type: functional
Summary of the method: (§2)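 Cells seeded 3000/well (OVCA, SW620, H460) or 5000/well (AGS), grown 24 h, then exposed to serial dilutions (DMSO stock) for 48 h at 37 °C, 5% CO2. MTT (2 mg/ml in PBS) added for 2 h; formazan dissolved in DMSO and read at 570 nm. Inhibition = (1 − At/Ac)×100 vs vehicle; GI50 interpolated from dose–response curves; four to six separate experiments, mean ± SEM.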

NCI-H460 [3] = assay: Growth inhibition of human H460 cells after 48 hrs by MTT assay; type: functional; conditions: NCI-H460, 48 h; summary of the method: as §2
AGS [4] = assay: Growth inhibition of human AGS cells after 48 hrs by MTT assay; type: functional; summary of the method: as §2
AGS [5] = assay: Growth inhibition of human AGS cells at 40 uM after 48 hrs by MTT assay; type: functional, cell-based; summary of the method: as §1
SW-620 [6] = assay: Growth inhibition of human SW620 cells after 48 hrs by MTT assay; type: functional; conditions: SW-620, 48 h; summary of the method: as §2
OVCAR [7] = assay: Growth inhibition of human OVCAR cells at 40 uM after 48 hrs by MTT assay; type: functional, cell-based; summary of the method: as §1
NCI-H460 [8] = assay: Growth inhibition of human H460 cells at 40 uM after 48 hrs by MTT assay; type: functional, cell-based; summary of the method: as §1
OVCAR [9] = assay: Cell cycle arrest in human OVCAR cells assessed as accumulation at sub-G1 phase at 2.5 uM after 24 hrs by propidium iodide staining-based FACS analysis; type: functional
Summary of the method: (§3)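 OVCA cells given 0.5% DMSO or compound for 24 h, harvested, PBS-rinsed, fixed in 80% ethanol and held at −20 °C until analysis. Propidium iodide DNA staining and flow cytometry; apoptotic nuclei scored as the subdiploid (sub-G1) peak, given as percent of the whole population. Untreated cells served as blank.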

OVCAR [10] = assay: Induction of apoptosis in human OVCAR cells assessed as PARP cleavage at 1.2 to 5 uM after 16 hrs by Western blot analysis; type: functional, cell-based
Summary of the method: (§4)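 OVCA cells treated 16 h (vehicle 1% DMSO), washed in PBS, lysed; 50 ug protein run on 15% SDS-PAGE, transferred to nitrocellulose, blocked overnight at 4 °C in TBST/5% milk. Probed with anti-PARP (1:500), anti-cleaved caspase-3, anti-cleaved caspase-9, anti-phospho-Akt, anti-Akt, anti-beta-actin (1:1000), then secondary IgG 1:10,000 for 1 h at room temperature; ECL detection. Total Akt used as reference for phospho-Akt.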

OVCAR [11] = assay: Cell cycle arrest in human OVCAR cells assessed as accumulation at sub-G1 phase at 5 uM after 24 hrs by propidium iodide staining-based FACS analysis; type: functional; summary of the method: as §3
[12] = target: RAC-alpha serine/threonine-protein kinase (Homo sapiens) (UniProt P31749); assay: Inhibition of Akt phosphorylation in human OVCAR cells at 1.2 to 5 uM after 16 hrs by Western blot analysis; type: cell-based; summary of the method: as §4
RAC-alpha serine/threonine-protein kinase (Homo sapiens), sequence (P31749 whole entry): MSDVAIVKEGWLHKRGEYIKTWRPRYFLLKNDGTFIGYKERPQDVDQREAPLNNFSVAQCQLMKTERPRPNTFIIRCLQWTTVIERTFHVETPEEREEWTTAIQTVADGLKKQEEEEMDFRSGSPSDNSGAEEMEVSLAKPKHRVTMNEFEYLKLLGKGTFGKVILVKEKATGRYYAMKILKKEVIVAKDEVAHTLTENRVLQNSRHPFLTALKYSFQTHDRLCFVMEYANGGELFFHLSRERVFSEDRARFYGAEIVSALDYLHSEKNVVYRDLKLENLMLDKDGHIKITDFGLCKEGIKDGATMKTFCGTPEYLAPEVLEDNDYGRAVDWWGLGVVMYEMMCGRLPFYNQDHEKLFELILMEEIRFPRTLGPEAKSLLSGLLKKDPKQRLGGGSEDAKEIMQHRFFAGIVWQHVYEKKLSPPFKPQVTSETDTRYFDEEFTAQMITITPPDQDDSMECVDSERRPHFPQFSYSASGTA

OVCAR [13] = assay: Cell cycle arrest in human OVCAR cells assessed as accumulation at sub-G1 phase at 1.2 uM after 24 hrs by propidium iodide staining-based FACS analysis; type: functional; summary of the method: as §3
OVCAR [14] = assay: Induction of apoptosis in human OVCAR cells assessed as increase in cleaved caspase-9 level at 1.2 to 5 uM after 16 hrs by Western blot analysis; type: functional, cell-based; summary of the method: as §4
OVCAR [15] = assay: Induction of apoptosis in human OVCAR cells assessed as increase in cleaved caspase-3 level at 1.2 to 5 uM after 16 hrs by Western blot analysis; type: functional, cell-based; summary of the method: as §4

Compound	growth inhibition (GI) (SW-620 [1])	GI50 (OVCAR [2]) [µM]	GI50 (NCI-H460 [3]) [µM]	GI50 (AGS [4]) [µM]	growth inhibition (GI) (AGS [5])	GI50 (SW-620 [6]) [µM]	growth inhibition (GI) (NCI-H460 [8])	other results
Nc1ccc(-c2cc(-c3ccccc3-c3ccccc3)n[nH]2)cc1	inactive	17.9	8.2	8.4	–	–	–	–
COc1ccc(-c2cc(-c3ccc(Br)cc3)n[nH]2)cc1	inactive	20.7	27.1	–	inactive	–	–	–
COc1ccc(-c2cc(-c3ccc(Cl)cc3)n[nH]2)cc1	inactive	12.8	11.6	–	inactive	–	–	–
COc1cccc(-c2cc(-c3ccc([N+](=O)[O-])cc3)[nH]n2)c1	inactive	19.1	11.2	–	inactive	–	–	–
COc1ccc(-c2cc(-c3ccc([N+](=O)[O-])cc3)[nH]n2)cc1OC	–	28.9	17.9	–	inactive	26.4	–	–
Oc1ccccc1-c1cc(-c2ccccc2-c2ccccc2)n[nH]1	–	5.8	4.6	7.5	–	10.6	–	–
COc1cccc(-c2cc(-c3ccccc3-c3ccccc3)n[nH]2)c1	inactive	5.8	8.7	7.5	–	–	–	–
COc1ccccc1-c1cc(-c2ccc(N)cc2)[nH]n1	–	–	–	–	inactive	21.1	inactive	growth inhibition (GI) (OVCAR [7]): inactive
FC(F)(F)c1ccc(-c2cc(-c3ccccc3-c3ccccc3)n[nH]2)cc1	inactive	2.75	–	6.9	–	–	inactive	Activity (OVCAR [9]): 15.75%; Activity (OVCAR [10]): Active; Activity (OVCAR [11]): 23.51%; inhibition [12]: Active; Activity (OVCAR [13]): 11.43%; Activity (OVCAR [14]): Active; Activity (OVCAR [15]): Active
COc1ccc(-c2cc(-c3ccc(F)cc3)n[nH]2)cc1	inactive	14	–	–	inactive	–	inactive	–
O=[N+]([O-])c1ccc(-c2cc(-c3ccc(F)cc3)n[nH]2)cc1	–	–	–	18.3	–	18.1	inactive	growth inhibition (GI) (OVCAR [7]): inactive
COc1ccc(-c2cc(-c3ccccc3-c3ccccc3)n[nH]2)cc1	–	0.67	0.73	0.79	–	0.89	–	Activity (OVCAR [9]): 20.53%; Activity (OVCAR [10]): Active; Activity (OVCAR [11]): 32.05%; inhibition [12]: Active; Activity (OVCAR [13]): 14.97%; Activity (OVCAR [14]): Active; Activity (OVCAR [15]): Active
O=[N+]([O-])c1ccc(-c2cc(-c3ccc(C(F)(F)F)cc3)n[nH]2)cc1	–	–	–	–	inactive	–	inactive	growth inhibition (GI) (OVCAR [7]): inactive
CN(C)c1ccc(-c2cc(-c3ccc(C(F)(F)F)cc3)n[nH]2)cc1	inactive	–	–	–	inactive	–	inactive	–
Nc1ccc(-c2cc(-c3ccc(C(F)(F)F)cc3)n[nH]2)cc1	inactive	18.6	21.5	–	inactive	–	–	–
COc1ccc(-c2cc(-c3ccc(N)cc3)[nH]n2)cc1	inactive	–	–	–	inactive	–	inactive	growth inhibition (GI) (OVCAR [7]): inactive
COc1ccc(-c2cc(-c3ccc(N)cc3)[nH]n2)cc1OC	inactive	–	–	–	inactive	–	inactive	growth inhibition (GI) (OVCAR [7]): inactive

Compound	growth inhibition (GI) (SW-620 [1])	GI50 (OVCAR [2]) [µM]	GI50 (NCI-H460 [3]) [µM]	GI50 (AGS [4]) [µM]	growth inhibition (GI) (AGS [5])	GI50 (SW-620 [6]) [µM]	growth inhibition (GI) (NCI-H460 [8])	other results
COc1ccc(-c2cc(-c3ccc4ccccc4c3)n[nH]2)cc1	–	17.5	13.2	19	–	26.9	–	–
O=[N+]([O-])c1ccc(-c2cc(-c3ccc4c(c3)OCO4)n[nH]2)cc1	–	10.8	8.9	13.1	–	23.5	–	–
COc1ccc(-c2cc(-c3ccc([N+](=O)[O-])cc3)[nH]n2)cc1	–	27.3	18.3	–	inactive	14.3	–	–
COc1ccccc1-c1cc(-c2ccccc2-c2ccccc2)n[nH]1	inactive	14.2	9.1	–	inactive	–	–	–
COc1ccc(-c2cc(-c3ccc(C(F)(F)F)cc3)n[nH]2)cc1	–	22.8	–	14.8	–	11.2	inactive	–
Oc1ccc(-c2cc(-c3ccccc3-c3ccccc3)n[nH]2)cc1	–	6.2	6.9	9.2	–	25.9	–	–
O=[N+]([O-])c1ccc(-c2cc(-c3ccc(Cl)cc3)n[nH]2)cc1	–	–	20.7	24.1	–	12.2	–	growth inhibition (GI) (OVCAR [7]): inactive
O=[N+]([O-])c1cccc(-c2cc(-c3ccccc3)n[nH]2)c1	inactive	5.8	6.1	11.4	–	–	–	–
O=[N+]([O-])c1ccc(-c2cc(-c3ccc(Br)cc3)n[nH]2)cc1	–	17.5	–	14.6	–	28.6	inactive	–
O=[N+]([O-])c1ccc(-c2cc(-c3ccccc3)n[nH]2)cc1	inactive	7.2	10.2	–	inactive	–	–	–
O=[N+]([O-])c1ccc(-c2cc(-c3ccccc3-c3ccccc3)n[nH]2)cc1	–	3.4	2.7	1.2	–	12.2	–	–
COc1ccccc1-c1cc(-c2ccc([N+](=O)[O-])cc2)[nH]n1	inactive	11.7	20.5	–	inactive	–	–	–
Oc1ccc(-c2cc(-c3ccc(C(F)(F)F)cc3)n[nH]2)cc1	–	9.2	20.1	9.8	–	19.6	–	–
COc1ccc(-c2cc(-c3ccccc3)n[nH]2)cc1	–	9.9	10.4	11.3	–	27.2	–	–
COc1cccc(-c2cc(-c3ccc(N)cc3)[nH]n2)c1	inactive	–	–	–	inactive	–	inactive	growth inhibition (GI) (OVCAR [7]): inactive
Nc1ccc(-c2cc(-c3ccccc3)n[nH]2)cc1	–	–	26.7	–	inactive	25.4	–	growth inhibition (GI) (OVCAR [7]): inactive
